A selection: hits, their analogues and other compounds. The true share with any hit is near 2.3%.
Rpn11 block = Rpn11 (PSMD14) deubiquitinase inhibitors, primary screen, biochemical, fluorescence polarization, uHTS. human 26S proteasome, Ub4-pepOG fluorescence polarization; 20S core pre-blocked with epoxomicin. inhibition, % at 20 µM. actives 0.59% (n = 360,000). AID 588493, 2011;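 active = inhibition at 20 µM, scaled to each plate's controls, above about 33%, limit read from the data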
Target sequence (O00487 whole entry, looked up): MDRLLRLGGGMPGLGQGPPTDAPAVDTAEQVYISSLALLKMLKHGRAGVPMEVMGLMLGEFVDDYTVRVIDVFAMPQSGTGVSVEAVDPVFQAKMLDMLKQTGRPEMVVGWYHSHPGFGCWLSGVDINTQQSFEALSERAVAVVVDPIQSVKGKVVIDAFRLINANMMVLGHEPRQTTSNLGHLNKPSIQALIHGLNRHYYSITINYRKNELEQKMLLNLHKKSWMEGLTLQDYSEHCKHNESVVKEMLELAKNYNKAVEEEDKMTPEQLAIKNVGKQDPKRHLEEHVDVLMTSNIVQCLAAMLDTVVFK
LMPTP block = LMPTP phosphatase inhibitors, primary screen, biochemical, fluorescence intensity, uHTS; AID 651560, 2012; actives 0.22% (n = 360,000); recombinant LMPTP-A, OMFP fluorogenic substrate; inhibition, % at 20 µM;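 active = compounds that cut the enzyme signal by at least half of the control window in the single-dose screen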;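 also: plate controls were DMSO wells with enzyme plus substrate for no effect and substrate without enzyme for full effect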
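Test system – LMPTP-A enzyme · Amount – LMPTP-A at 0.625 nM final in the reaction · Buffer or medium – Bis-Tris pH 6.0, DTT, detergent · Reagent – OMFP 400 µM · Doses – single 20 µM dose · Schedule – reaction 50 min, room temperature, dark · Detection – fluorescence intensity of OMFP turnover product · Evaluation – percent inhibition versus substrate-only and uninhibited controls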
STEP block = STEP phosphatase inhibitors, primary screen, biochemical, fluorescence intensity, uHTS. inhibition, % at 20 µM. recombinant STEP, OMFP fluorogenic substrate. AID 588621, 2011. actives 0.25% (n = 360,000). Tyrosine-protein phosphatase non-receptor type 5 (Homo sapiens), P54829;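 active = inhibition at 20 µM, scaled per plate between control wells, above about 37%, limit read from the data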;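 also: 0% = DMSO with enzyme and substrate and 100% = substrate only without enzyme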
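medium = Bis-Tris buffer pH 6.0, 2.5 mM DTT, 0.005% Tween 20 | test system = STEP (striatal-enriched tyrosine phosphatase) enzyme, cell-free | measure = normalized % inhibition | compound dosing = 20 µM, 1% DMSO | also added = 25 µM OMFP | schedule = reaction 20 min, ambient temperature | measured by = fluorescence read at 480 nm ex / 540 nm em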
DNMT1 inh = human DNMT1 methyltransferase inhibitors, primary screen, biochemical, molecular beacon, fluorescence, HinP1I cleavage, uHTS; DNA (cytosine-5)-methyltransferase 1 (Homo sapiens), P26358; inhibition (reported as % activation of signal), % at 10 µM; actives 0.83% (n = 360,000); AID 588458, 2011; in the data active = inhibition above about 50%
SUMO1-SIM PPI = modulators of SUMO1 protein-protein interactions, primary screen, biochemical, uHTS. Small ubiquitin-related modifier 1 (Homo sapiens), P63165. SUMO1 binding to a labelled peptide, TR-FRET, 1 h. inhibition, % at 20 µM. actives 0.33% (n = 360,000). AID 602429, 2012; in the data active = inhibition above about 37%
Target sequence (P63165 whole entry, looked up): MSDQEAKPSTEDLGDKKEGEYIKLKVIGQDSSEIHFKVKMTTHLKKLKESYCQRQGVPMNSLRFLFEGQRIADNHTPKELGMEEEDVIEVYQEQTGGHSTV
Scp1 inh = Scp-1 phosphatase inhibitors, primary screen, biochemical, colorimetric, uHTS. Carboxy-terminal domain RNA polymerase II polypeptide A small phosphatase 1 (Homo …. Recombinant Scp1, phosphopeptide, malachite green phosphate absorbance. inhibition, % at 20 µM. actives 0.88% (n = 340,000). AID 493091, 2011;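 active = inhibition above about 50% at 20 µM, limit read from the data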;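 also: plate controls were DMSO wells with enzyme for no effect and wells lacking enzyme for full effect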
Target sequence (Q9GZU7 76-261 limits assumed): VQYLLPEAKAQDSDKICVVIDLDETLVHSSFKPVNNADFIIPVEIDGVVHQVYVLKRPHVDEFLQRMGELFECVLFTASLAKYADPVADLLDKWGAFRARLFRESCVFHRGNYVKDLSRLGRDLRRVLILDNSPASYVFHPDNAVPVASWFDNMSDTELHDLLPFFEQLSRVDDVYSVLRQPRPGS
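Assay system: SCP-1 catalytic fragment, aa 76-261 | Buffer or medium: Tris acetate buffer pH 5.5 with MgCl2 and Tween-20 | Compound: One concentration, 20 µM, with 1.0% DMSO | Also added: Phospho 17-mer peptide substrate | Signal: Absorbance at 630 nm | Incubation: 45 min enzyme reaction at room temperature | Measure: % inhibition of SCP-1 phosphate liberation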
Rpn11 confirm = Rpn11 (PSMD14) deubiquitinase inhibitors, confirmation, biochemical, fluorescence polarization, single concentration. inhibition, % at 20 µM. actives 29% (n = 1,900). purified human 26S proteasome, Ub4-pepOG fluorescence polarization; proteasome pretreated with epoxomicin. shares compounds with Rpn11 block
MMP-2 inh = MMP-2 enzyme inhibition, confirmation, counter-screen for RPN11 inhibitor project, biochemical, fluorescence, single concentration; inhibition, % at 20 µM; recombinant MMP-2, FRET peptide cleavage fluorescence; AID 602330, 2012; shares compounds with Rpn11 block; actives 4% (n = 1,900);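 also: human MMP-2 activated beforehand with APMA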
Thrombin inh = bovine thrombin protease inhibition, confirmation, counter-screen for Rpn11 inhibitor project, biochemical, fluorescence polarization, single concentration; inhibition, % at 20 µM; actives 13% (n = 1,900); shares compounds with Rpn11 block; bovine thrombin cleavage of Ub4-pepOG;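 active = mean inhibition at least 40% at 20 µM, or signal 3 deviations below plate average, so some actives read negative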;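 also: plate controls were thrombin with DMSO for no effect and buffer wells lacking thrombin for full effect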
Active calls of the source: *. Rule as the data show it, unless noted: active = inhibition above about 40%; inactive = the rest.

`O=C(NN1C(=O)/C(=C/C=C/c2ccco2)SC1=S)c1ccccc1O` gave Rpn11 block 176.7*, LMPTP block 61.2*, STEP block 14.0, DNMT1 inh 91.2*, SUMO1-SIM PPI 76.7*, Scp1 inh 74.0*, Rpn11 confirm 100.3*, MMP-2 inh 58.1* and Thrombin inh 60.2*.
O=C(O)CCc1ccc(-c2ccccc2)n1CC1CCCO1 (centres undefined) was read as Rpn11 block 55.1*, LMPTP block 0.8, STEP block 2.7, DNMT1 inh 5.3, SUMO1-SIM PPI -3.7, Scp1 inh 10.1, Rpn11 confirm 11.8, MMP-2 inh -26.0 and Thrombin inh 6.4.
O=C(CSc1nc2ccccc2o1)Nc1nc2c(s1)CCCC2 was read as Rpn11 block 96.4*, LMPTP block 1.4, STEP block 1.3, DNMT1 inh -5.3, SUMO1-SIM PPI -4.1, Scp1 inh 0.2, Rpn11 confirm 48.8*, MMP-2 inh -21.1 and Thrombin inh 33.0.
Screening CCc1c(C)sc2nc3c(C(=O)N4CCOCC4)cc(C(=O)c4cc(F)ccc4O)cn3c(=O)c12 returned Rpn11 block 19.2, LMPTP block 2.1, STEP block -0.6, DNMT1 inh -2.0, SUMO1-SIM PPI -13.5 and Scp1 inh -11.6.
Screening Cn1ncc(N=Cc2ccc([N+](=O)[O-])cc2)c1C(=O)N1CCOCC1 returned Rpn11 block 4.4, LMPTP block -1.6, STEP block -4.3, DNMT1 inh 2.7, SUMO1-SIM PPI -25.7 and Scp1 inh -2.0.
COc1cc(/C=C2/SC(=S)N(CC(=O)Nc3nc4ccccc4s3)C2=O)cc(OC)c1OC was read as Rpn11 block 50.8*, LMPTP block 0.9, STEP block -6.5, DNMT1 inh -6.0, SUMO1-SIM PPI -1.4, Scp1 inh -3.0, Rpn11 confirm 51.6*, MMP-2 inh 16.2 and Thrombin inh 28.1.
`O=C(COC(=O)C12CC3CC(CC(C3)C1)C2)NCCc1ccccc1` gave Rpn11 block -1.8, LMPTP block 1.0, STEP block -0.1, DNMT1 inh -3.2, SUMO1-SIM PPI -1.6 and Scp1 inh -8.0.
Screening Cc1ccc(CNC(=O)c2ccc(N3CCC4(CC3)CC(c3cccc(Br)c3)=NO4)c(NC(=O)c3cccc(C)c3)c2)cc1 returned Rpn11 block 42.1*, LMPTP block 4.9, STEP block 4.6, DNMT1 inh -1.2, SUMO1-SIM PPI 4.0, Scp1 inh -0.2, Rpn11 confirm 7.1, MMP-2 inh -0.7 and Thrombin inh 8.5.
Nc1ccccc1Nc1cc(-c2ccccc2)[nH]n1 was read as Rpn11 block 42.9*, LMPTP block 0.0, STEP block -2.0, DNMT1 inh -10.8, SUMO1-SIM PPI -0.3, Scp1 inh -10.6, Rpn11 confirm 0.1, MMP-2 inh 10.5 and Thrombin inh 7.3.
Cc1c(Cl)cccc1NC(=O)CCN1C(=O)C2CC=CCC2C1=O (centres undefined) was read as Rpn11 block -1.5, LMPTP block -0.3, STEP block 9.3, DNMT1 inh -0.4, SUMO1-SIM PPI 0.9 and Scp1 inh -14.9.
`FC(F)(F)C(F)(F)C(F)(F)c1nnc2ccc(N3CCOCC3)nn12` gave Rpn11 block 92.5*, LMPTP block -1.8, STEP block 4.2, DNMT1 inh 2.8, SUMO1-SIM PPI -1.8, Scp1 inh -4.2, Rpn11 confirm -9.7, MMP-2 inh -19.9 and Thrombin inh -9.6.
`COc1ccc(Br)cc1S(=O)(=O)N1CCN=C1c1ccccc1` gave Rpn11 block 11.5, LMPTP block 0.3, STEP block -2.3, DNMT1 inh -1.5, SUMO1-SIM PPI -5.7 and Scp1 inh -6.7.
For C#CCOCCOCCOCCNc1nc(N2CCOCC2)nc(N2CCN(C(=O)Cn3cc(CCCCN)nn3)CC2)n1 the results were Rpn11 block -2.2, LMPTP block -5.6, STEP block 4.2, DNMT1 inh 3.6, SUMO1-SIM PPI 1.4 and Scp1 inh -4.4.
For Cc1ccc(NC(=O)/C(C#N)=C/c2ccc(C)s2)c(C)c1 the results were LMPTP block -1.3, STEP block -7.5, DNMT1 inh 5.5, SUMO1-SIM PPI -6.1 and Scp1 inh 9.4.
O=C(N/N=C/c1ccncc1)c1cccc(NC(=O)c2ccc(Cl)cc2)c1 was read as Rpn11 block 73.1*, LMPTP block 15.8, STEP block 33.8, DNMT1 inh -11.3, SUMO1-SIM PPI 11.0, Scp1 inh 35.6, Rpn11 confirm 47.0*, MMP-2 inh -1.1 and Thrombin inh 0.3.
CC(C)NC(=S)N/N=C/c1sc(N2CCCCC2)nc1-c1cccs1 was read as Rpn11 block 53.2*, LMPTP block 2.6, STEP block 0.8, DNMT1 inh -16.5, SUMO1-SIM PPI -11.2, Scp1 inh -0.2, Rpn11 confirm 46.4*, MMP-2 inh 33.5 and Thrombin inh 7.9.
Cc1cccc(Nc2ccccc2C(=O)OCC(=O)NCc2ccco2)c1C was read as Rpn11 block 2.3, LMPTP block 2.1, STEP block 1.1, DNMT1 inh 40.9, SUMO1-SIM PPI 5.4 and Scp1 inh 22.6.
`CC12CCC(C/C1=N/O)C2(C)CBr` (centres undefined) gave Rpn11 block 32.1*, LMPTP block 1.1, STEP block 2.0, DNMT1 inh 0.7, SUMO1-SIM PPI 3.2, Scp1 inh -11.4, Rpn11 confirm -14.1, MMP-2 inh -50.7 and Thrombin inh -17.3.

Screens from PubChem BioAssay.
